From PMC8177775 (Cancer Science, 2021)
“And” between values parts separate entries of the source, which are not always exact repeats. Identical values can stand only once. “Also recorded” adds a separate entry of the source.

Experiments:
[1] = Plasma pharmacokinetics of milademetan; assay type: in vivo, human; conditions: for AUC: AUCtau
[2] = tested on: macrophage inhibitory cytokine‐1 (MIC‐1) levels in serum; test: Serum MIC-1; assay type: in vivo, human
Outline: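 Serum was drawn on cycle 1 day 1 before dosing and 6 h post dose, and on days 2, 8, 15 and 21, during oral QD dosing on days 1–21 at 60, 90 or 120 mg. MIC-1 (GDF-15) was quantified by quantitative sandwich ELISA for human GDF-15. Change from baseline was summarized by cohort using descriptive statistics.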

solid tumors = test: Efficacy assessment by RECIST version 1.1; assay type: in vivo, human
Outline: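 Adults with relapsed or refractory solid tumors took oral test compound (tosylate salt) QD on days 1–21 of 28-day cycles at 60, 90 or 120 mg. Response was assessed by RECIST 1.1 using CT and MRI every 8 weeks through cycle 8, then every 12 weeks. Minimum SD duration was 8 weeks after first dose. Summaries were descriptive over patients with efficacy data.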

[3] = tested on: six human cancer cell lines; conditions: cited from earlier work
[4] = Day 21 of cycle 1, Cohort 2 (90 mg/d) (n = 9), oral QD, mean (SD)
[5] = human, plasma, po, 60 mg/d, Day 1 of cycle 1, Cohort 1 (60 mg/d) (n = 3), oral QD, mean (SD)
[6] = human, plasma, po, 60 mg/d, Day 21 of cycle 1, Cohort 1 (60 mg/d) (n = 2), oral QD, mean (SD)
[7] = human, plasma, po, 90 mg/d, Day 1 of cycle 1, Cohort 2 (90 mg/d) (n = 11), oral QD, mean (SD)

CC1(C)CCC2(CC1)N[C@@H](C(=O)N[C@@H]1CC[C@@H](C(N)=O)OC1)[C@H](c1ccnc(Cl)c1F)[C@]21C(=O)Nc2cc(Cl)ccc21 [milademetan, Milademetan]
Plasma concentration versus dose ([1]; 60 to 120 mg QD): increased in a dose‐dependent manner; also recorded: dose‐dependent increase
Ctrough ([1]; Day 21 of cycle 1, Cohort 1 (60 mg/d) (n = 2), oral QD, mean (SD)): 192 (29.7) ng/mL
Accumulation rate [1, 4]: 1.65 (0.440)
Ctrough [1, 4]: 389 (234) ng/mL
Ctrough ([1]; Day 21 of cycle 1, Cohort 3 (120 mg/d) (n = 1), oral QD, SD not calculated): 552 (NC) ng/mL
PK linearity ([1]; dose range of 60 to 120 mg/day): linear PK
half-life ([1]; human, plasma, oral, Mean t1/2, day 1, across 60- to 120-mg cohorts): 15.1 to 17.9 h
half-life ([1]; human, plasma, oral, Mean t1/2, day 21, across 60- to 120-mg cohorts): 18.1 to 26.1 h
Tmax ([1]; human, plasma, oral, Median Tmax, all cohorts): ~3 h
AUC(0-inf) ([1]; human, plasma, po, 60 mg/d): 6320 ng·h/mL
AUC [1, 5]: 4250 ng·h/mL
AUC [1, 6]: 7390 ng·h/mL
Cmax [1, 5]: 429 ng/mL
Cmax [1, 6]: 625 ng/mL
Tmax ([1]; human, plasma, po, 60 mg/d, Tmax, Day 1 of cycle 1, Cohort 1 (60 mg/d) (n = 3), oral QD, median (minimum, maximum)): 3 h
Tmax ([1]; human, plasma, po, 60 mg/d, Tmax, Day 21 of cycle 1, Cohort 1 (60 mg/d) (n = 2), oral QD, median (minimum, maximum)): 2.48 h
half-life ([1]; human, plasma, po, 60 mg/d, t1/2, Day 1 of cycle 1, Cohort 1 (60 mg/d) (n = 3), oral QD, mean (SD)): 15.1 h
half-life ([1]; human, plasma, po, 60 mg/d, t1/2, Day 21 of cycle 1, Cohort 1 (60 mg/d) (n = 2), oral QD, mean (SD)): 18.1 h
AUC [1, 7]: 8380 ng·h/mL
Cmax [1, 7]: 692 ng/mL
Cmax ([1]; human, plasma, po, 90 mg/d, Day 21 of cycle 1, Cohort 2 (90 mg/d) (n = 9), oral QD, mean (SD)): 995 ng/mL
Tmax ([1]; human, plasma, po, 90 mg/d, Tmax, Day 1 of cycle 1, Cohort 2 (90 mg/d) (n = 11), oral QD, median (minimum, maximum)): 3 h
Tmax ([1]; human, plasma, po, 90 mg/d, Tmax, Day 21 of cycle 1, Cohort 2 (90 mg/d) (n = 9), oral QD, median (minimum, maximum)): 3.02 h
half-life ([1]; human, plasma, po, 90 mg/d, t1/2, Day 1 of cycle 1, Cohort 2 (90 mg/d) (n = 11), oral QD, mean (SD)): 15.4 h
half-life ([1]; human, plasma, po, 90 mg/d, t1/2, Day 21 of cycle 1, Cohort 2 (90 mg/d) (n = 9), oral QD, mean (SD)): 20.9 h
Cmax ([1]; human, plasma, po, 120 mg/d, Day 1 of cycle 1, Cohort 3 (120 mg/d) (n = 4), oral QD, mean (SD)): 1140 ng/mL
Tmax ([1]; human, plasma, po, 120 mg/d, Tmax, Day 1 of cycle 1, Cohort 3 (120 mg/d) (n = 4), oral QD, median (minimum, maximum)): 3.01 h
Tmax ([1]; human, plasma, po, 120 mg/d, Tmax, Day 21 of cycle 1, Cohort 3 (120 mg/d) (n = 1), oral QD, median (minimum, maximum)): 2.95 h
half-life ([1]; human, plasma, po, 120 mg/d, t1/2, Day 1 of cycle 1, Cohort 3 (120 mg/d) (n = 4), oral QD, mean (SD)): 17.9 h
AUC(0-t) ([1]; human, plasma, po, 120 mg/day): 25600 ng·h/mL
Increase of MIC-1 levels from baseline to day 21, mean (SD) ([2]; 60-mg cohort): 2175.7 (1677.40) pg/mL
Increase of MIC-1 levels from baseline to day 21, mean (SD) ([2]; 90-mg cohort): 9514.5 (6812.78) pg/mL
Increase of MIC-1 levels from baseline to day 21, mean (SD) ([2]; 120-mg cohort): 7930.5 (7636.72) pg/mL
Mean MIC-1 levels after administration ([2]; all cohorts): increased from baseline in all cohorts
Complete or partial response (solid tumors; 16 patients): No patients achieved complete or partial response
Antitumor activity (solid tumors; Japanese patients with solid tumors): modest antitumor activity
Disease control rate, percentage of patients (95% CI) (solid tumors; Total (n = 16)): 43.8%
Progressive disease, percentage of patients (95% CI) (solid tumors; Total (n = 16)): 31.3%
Stable disease, percentage of patients (95% CI) (solid tumors; Total (n = 16)): 43.8%
PFS rate (95% CI) (solid tumors; at 3 months): 56.8%
PFS rate (95% CI) (solid tumors; at 6, 9, and 12 months): 35.5%
Patients with a PFS event (solid tumors; efficacy analysis set, 17 patients): Eight of the 17 patients
Median (minimum, maximum) PFS (solid tumors; including censored patients): 15.29 (0.1, 202.1) weeks and 15.3 (0.1+, 202.1+) weeks
Median (range) duration of stable disease (solid tumors; including censored patients): 55.4 (7.3‐202.1) weeks and 55.4 (7.3+, 202.1+) weeks
PFS of one patient (solid tumors; one patient in the 60-mg cohort with SD as best response): 202.1 weeks
Growth of cancer cells harboring wild-type p53 [3]: inhibits the growth
